# Reference: PubChem BioAssay AID492981 (Johns Hopkins Ion Channel Center, 2010)
# Results filed as inconclusive are left out. Active and inactive are the calls of the source.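 The calls were made as follows: active = compound whose replicate-averaged normalized fluorescence ratio fell more than 5 SD below the agonist-stimulated control mean; inactive = the rest, inconclusive results apart.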
# Target: Short transient receptor potential channel 6 (Mus musculus) (UniProt Q61143)
# Test: TRPC6 inhibition by TRPC4 inhibitor analogs, SAR follow-up, selectivity assay for selective TRPC4 inhibitor project, HEK293 cells, membrane potential dye, single concentration (AID 492981)
# Conditions: membrane potential dye fluorescence, at 10 µM, stronger effect = higher value
# In short: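 System: TRPC6-expressing HEK293 cells | Evaluation: Integrated fluorescence ratio inhibition versus positive controls | Probe or stimulus: ECmax acetylcholine | Repeats: Duplicate or more | Schedule: Dye loading 45 min at room temperature, compound preincubation 110 s | Detection: Membrane potential dye fluorescence, kinetic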
# Sequence of Short transient receptor potential channel 6 (Mus musculus) (Q61143 whole entry, looked up): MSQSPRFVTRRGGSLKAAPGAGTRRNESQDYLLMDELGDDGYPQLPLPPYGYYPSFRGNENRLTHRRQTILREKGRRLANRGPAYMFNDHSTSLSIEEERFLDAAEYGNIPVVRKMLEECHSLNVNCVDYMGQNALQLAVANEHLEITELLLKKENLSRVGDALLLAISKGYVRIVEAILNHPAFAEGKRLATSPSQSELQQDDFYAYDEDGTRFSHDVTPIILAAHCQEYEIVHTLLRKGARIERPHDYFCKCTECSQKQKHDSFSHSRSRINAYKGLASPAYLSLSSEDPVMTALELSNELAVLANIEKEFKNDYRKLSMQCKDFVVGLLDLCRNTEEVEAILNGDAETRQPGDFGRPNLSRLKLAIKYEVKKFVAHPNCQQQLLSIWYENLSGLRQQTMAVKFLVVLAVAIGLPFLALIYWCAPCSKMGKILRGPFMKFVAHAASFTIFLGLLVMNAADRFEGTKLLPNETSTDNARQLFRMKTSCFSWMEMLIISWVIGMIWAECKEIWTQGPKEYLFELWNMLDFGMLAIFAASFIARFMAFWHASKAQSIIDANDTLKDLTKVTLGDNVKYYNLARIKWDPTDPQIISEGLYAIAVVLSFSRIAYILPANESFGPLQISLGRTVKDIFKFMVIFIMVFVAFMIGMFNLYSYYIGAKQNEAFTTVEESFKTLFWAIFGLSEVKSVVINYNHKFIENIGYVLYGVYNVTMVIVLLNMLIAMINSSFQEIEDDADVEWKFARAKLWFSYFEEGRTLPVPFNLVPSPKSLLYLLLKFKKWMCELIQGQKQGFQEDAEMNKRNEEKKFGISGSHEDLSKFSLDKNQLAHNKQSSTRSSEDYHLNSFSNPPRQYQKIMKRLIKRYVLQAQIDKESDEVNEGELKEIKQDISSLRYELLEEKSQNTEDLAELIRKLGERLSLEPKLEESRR
row,SMILES,inhibition
1,Cc1cc(N(C)CCN(C)C)nc2ccccc12,18.1% (inactive)
2,FC(F)(F)c1cc(N2CCCC2)nc2ccccc12,11.5% (inactive)
3,CCN(CC)c1cc(C)c2ccccc2n1,9.79% (inactive)
4,Cc1cc(N2CCOc3ccccc32)nc2ccccc12,13.7% (inactive)
5,Cc1ccnc(N2CCCCC2)c1,-2.93% (inactive)
6,Cc1cc(N2CCCCC2)nc2c(C)cccc12,3.23% (inactive)
7,Cc1ccc2nc(N3CCCCC3)cc(C)c2c1,37.5% (inactive)
8,Cc1cc(N2CCN(C)CC2)nc2ccccc12,2.9% (inactive)
9,COc1ccccc1N1CCN(c2cc(C)c3ccccc3n2)CC1,11.7% (inactive)
10,CCc1ccc2nc(N3CCCCC3)cc(C)c2c1,13.6% (inactive)
11,COCCN(C)c1cc(C)c2ccccc2n1,22.2% (inactive)
12,c1ccc(-c2cc(N3CCCC3)nc3ccccc23)cc1,2.24% (inactive)
13,Cc1cc(N2CCNCC2)nc2ccccc12,37.2%
14,FC(F)(F)c1cc(N2CCCCC2)nc2ccccc12,-6.62% (inactive)
15,Cc1cc(N2CCCCC2)nc2ccc(F)cc12,3.78% (inactive)
16,Cc1cc(N2CCCC2)nc2c(C)cccc12,33.9% (inactive)
17,c1ccc(-c2cc(N3CCCCC3)nc3ccccc23)cc1,19.4% (inactive)
18,Cc1ccnc(N2CCCC2)n1,-6.71% (inactive)
19,COc1ccc(N2CCN(c3cc(C)c4ccccc4n3)CC2)cc1,15.5% (inactive)
20,Cc1ccnc(N2CCCC2)c1,-27.6% (inactive)
21,Cc1ccnc(N2CCCCC2)n1,-9.81% (inactive)
22,Cc1cc(N2CCN(c3ccccc3C#N)CC2)nc2ccccc12,0.71% (inactive)

# More lines, now with the values ahead:
row,inhibition,SMILES
1,26.7%,Cc1cc(N2CCCC(O)C2)nc2ccccc12 (stereo not drawn)
2,42.7%,Cc1cc(N2CCCCC2)nc2ccccc12
3,6.28% (inactive),Cc1cc(N2CCN(c3ncccn3)CC2)nc2ccccc12
4,61.2%,Cc1cc(N2CCN(c3ccncc3)CC2)nc2ccccc12
5,13.6% (inactive),Cc1cc(N2CCC(C)CC2)nc2ccccc12
6,44.8%,Cc1cc(N2CCC(N3CCOCC3)CC2)nc2ccccc12
7,14.3% (inactive),Cc1cc(N2CCN(CC3CCCO3)CC2)nc2ccccc12 (stereo not drawn)
8,16.4% (inactive),Cc1cc(N2CC(C)CC(C)C2)nc2ccccc12 (stereo not drawn)
9,57.9%,Cc1cc(N2CCCC2)nc2ccccc12
10,47.6%,Cc1cc(N2CCC[C@@H]2C)nc2ccccc12
11,2.35% (inactive),Cc1cc(N2CCOCC2)nc2ccccc12
